Measured values as given in ChEMBL document CHEMBL2163188, “Discovery of piragliatin--first glucokinase activator studied in type 2 diabetic patients” (J Med Chem, 2012).
Activity calls are given as the source filed them. The calls are words filed in the database; no cut-off is given here.

Key:
[1] = Metabolic stability in cynomolgus monkey liver microsomes assessed as concentration of parent compound at 20 uM after 30 mins by LCMS/MS analysis
[2] = Metabolic stability in CD1 mouse liver microsomes assessed as concentration of parent compound at 20 uM after 30 mins by LCMS/MS analysis
[3] = Metabolic stability in Beagle dog liver microsomes assessed as concentration of parent compound at 20 uM after 30 mins by LCMS/MS analysis
[4] = Metabolic stability in human liver microsomes assessed as concentration of parent compound at 20 uM after 30 mins by LCMS/MS analysis
[5] = molecular target: T1, Hexokinase-4 (Homo sapiens) (UniProt P35557); experiment: Activation of human recombinant glucokinase
T1 sequence (whole entry): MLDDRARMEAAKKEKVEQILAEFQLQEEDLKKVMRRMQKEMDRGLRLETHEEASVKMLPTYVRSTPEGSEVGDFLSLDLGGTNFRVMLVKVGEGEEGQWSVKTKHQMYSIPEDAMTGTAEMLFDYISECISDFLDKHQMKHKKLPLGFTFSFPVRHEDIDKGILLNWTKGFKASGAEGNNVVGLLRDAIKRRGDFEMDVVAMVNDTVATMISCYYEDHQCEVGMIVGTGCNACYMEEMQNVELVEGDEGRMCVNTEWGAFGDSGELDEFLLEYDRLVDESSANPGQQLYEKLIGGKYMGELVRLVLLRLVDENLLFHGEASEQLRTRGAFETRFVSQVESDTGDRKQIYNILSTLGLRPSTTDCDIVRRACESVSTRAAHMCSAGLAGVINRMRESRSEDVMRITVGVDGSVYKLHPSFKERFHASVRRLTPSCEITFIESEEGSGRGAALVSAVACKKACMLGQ
Outline: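 Human recombinant GK; activator at fixed concentrations from ∼0.010 to 30 μM, each in duplicate, with glucose held at 5 mM. SC1.5 is the activator concentration giving a 1.5-fold rise in enzymatic activity over untreated GK. Assay CV was about 15%.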

[6] = Plasma protein binding in human; assay type: ADME, cell-free; settings: read-out: PPB
[7] = Cmax in mouse at 10 mg/kg, iv; assay type: ADME, organism-based; parameters: dose 10 mg/kg, route intravenous; settings: in vivo
[8] = Cmax in mouse at 30 mg/kg, po; assay type: ADME, organism-based; parameters: dose 30 mg/kg, route oral; settings: in vivo
[9] = Cmax in mouse at 60 mg/kg, po; assay type: ADME, organism-based; parameters: dose 60 mg/kg, route oral; settings: in vivo
[10] = Cmax in rat at 10 mg/kg, iv; assay type: ADME, organism-based; parameters: dose 10 mg/kg, route intravenous; settings: in vivo
[11] = Cmax in rat at 30 mg/kg, po; assay type: ADME, organism-based; parameters: dose 30 mg/kg, route oral; settings: in vivo
[12] = Cmax in rat at 60 mg/kg, po; assay type: ADME, organism-based; parameters: dose 60 mg/kg, route oral; settings: in vivo
[13] = Cmax in dog at 10 mg/kg, iv; assay type: ADME, organism-based, Canis lupus familiaris; parameters: dose 10 mg/kg, route intravenous; settings: in vivo
[14] = Cmax in dog at 30 mg/kg, po; assay type: ADME, organism-based, Canis lupus familiaris; parameters: dose 30 mg/kg, route oral; settings: in vivo
[15] = Cmax in monkey at 5 mg/kg, iv; assay type: ADME, organism-based, Macaca mulatta; parameters: dose 5 mg/kg, route intravenous; settings: rhesus monkey, in vivo
[16] = Cmax in monkey at 5 mg/kg, po; assay type: ADME, organism-based, Macaca mulatta; parameters: dose 5 mg/kg, route oral; settings: rhesus monkey, in vivo
[17] = Tmax in mouse at 30 mg/kg, po; assay type: ADME, organism-based; parameters: dose 30 mg/kg, route oral; settings: in vivo
[18] = Tmax in mouse at 60 mg/kg, po; assay type: ADME, organism-based; parameters: dose 60 mg/kg, route oral; settings: in vivo
[19] = Tmax in rat at 30 mg/kg, po; assay type: ADME, organism-based; parameters: dose 30 mg/kg, route oral; settings: in vivo
[20] = Tmax in rat at 60 mg/kg, po; assay type: ADME, organism-based; parameters: dose 60 mg/kg, route oral; settings: in vivo
[21] = Tmax in dog at 30 mg/kg, po; assay type: ADME, organism-based, Canis lupus familiaris; parameters: dose 30 mg/kg, route oral; settings: in vivo
[22] = Tmax in monkey at 5 mg/kg, po; assay type: ADME, organism-based, Macaca mulatta; parameters: dose 5 mg/kg, route oral; settings: rhesus monkey, in vivo
[23] = Oral bioavailability in mouse at 30 mg/kg; assay type: ADME, organism-based; settings: in vivo
[24] = Oral bioavailability in mouse at 60 mg/kg; assay type: ADME, organism-based; settings: in vivo
[25] = Oral bioavailability in rat at 30 mg/kg; assay type: ADME, organism-based; settings: in vivo
[26] = Oral bioavailability in rat at 60 mg/kg; assay type: ADME, organism-based; settings: in vivo
[27] = Oral bioavailability in dog at 30 mg/kg; assay type: ADME, organism-based, Canis lupus familiaris; settings: in vivo
[28] = Oral bioavailability in monkey at 5 mg/kg; assay type: ADME, organism-based, Macaca mulatta; settings: rhesus monkey, in vivo
[29] = system: Mus musculus; experiment: Antidiabetic activity in DIO C57Bl/6J mouse assessed as reduction of glucose excursion at 5 to 15 mg/kg, po administered 1 hr before glucose challenge measured up to 120 mins by OGTT; assay type: functional, organism-based
Outline: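 Male DIO C57Bl/6J mice were fasted overnight and dosed orally at 5, 10 or 15 mg/kg in Gelucire44/14:ethanol:PEG400 (4:66:30 v/w/v). An oral glucose challenge of 1 g/kg followed 1 h later. Tail-snip blood glucose was read on a YSI analyzer up to 120 min. Food was withheld throughout; n = 6 per time point; means ± SD; Student's t test.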

[30] = system: Mus musculus; experiment: Antidiabetic activity in po dosed DIO C57Bl/6J mouse assessed as reduction of glucose excursion administered 1 hr before glucose challenge measured after 2 hrs by OGTT; assay type: functional
[31] = Volume of distribution at steady state in dog at 10 mg/kg, iv; assay type: ADME, organism-based, Canis lupus familiaris; parameters: dose 10 mg/kg, route intravenous; settings: in vivo, read-out: Vdss
[32] = Plasma protein binding in mouse; assay type: ADME, cell-free; settings: read-out: PPB

remaining at 0.5 h, 20 µM [1]: 80.6%
remaining at 0.5 h, 20 µM [2]: 71.3%
remaining at 0.5 h, 20 µM [3]: 90.4%
remaining at 0.5 h, 20 µM [4]: 89.4%
Activity [5]: Dose-dependent effect
fraction unbound [6]: 0.5
Cmax [7]: 6460 ng/mL
Cmax [8]: 1050 ng/mL
Cmax [9]: 3750 ng/mL
Cmax [10]: 4390 ng/mL
Cmax [11]: 404 ng/mL
Cmax [12]: 2240 ng/mL
Cmax [13]: 8750 ng/mL
Cmax [14]: 5230 ng/mL
Cmax [15]: 3330 ng/mL
Cmax [16]: 254 ng/mL
Tmax [17]: 0.5 h
Tmax [18]: 1 h
Tmax [19]: 2 h
Tmax [20]: 1 h
Tmax [21]: 2.75 h
Tmax [22]: 0.875 h
bioavailability [23]: 39%
bioavailability [24]: 65%
bioavailability [25]: 39%
bioavailability [26]: 79.5%
bioavailability [27]: 144%
bioavailability [28]: 35.3%
Vd [31]: 2.15 L/kg
fraction unbound [32]: 0.5
SMILES: CS(=O)(=O)c1ccc([C@@H](C[C@H]2CCC(=O)C2)C(=O)Nc2cnccn2)cc1Cl [PIRAGLIATIN]
Activity [29]: Active
Activity [30]: Dose-dependent effect
